According to ChEMBL document CHEMBL3763144, “Optimization of a Novel Series of Ataxia-Telangiectasia Mutated Kinase Inhibitors as Potential Radiosensitizing Agents” (J Med Chem, 2016):

Key:
[1] = Stability of the compound in phosphate buffered saline assessed as compound stability time at pH 3 by UPLC-MS analysis; format: physicochemical; details: buffer
[2] = Intrinsic clearance in rat liver microsomes after 0.5 to 4 hrs by UPLC-MS analysis; format: ADME; details: read-out: CLH
[3] = Stability of the compound in phosphate buffered saline assessed as compound stability time at pH 7.4 by UPLC-MS analysis; format: physicochemical; details: buffer
Plasma [4] = assay: Stability in mouse plasma assessed as compound stability time by UPLC-MS analysis; format: ADME, cell-free
[5] = Intrinsic clearance in CD-1 mouse liver microsomes after 0.5 to 4 hrs by UPLC-MS analysis; format: ADME; details: read-out: CLH
Plasma [6] = assay: Stability in rat plasma assessed as compound stability time by UPLC-MS analysis; format: ADME, cell-free
[7] = Stability of the compound in phosphate buffered saline assessed as compound stability time at pH 5 by UPLC-MS analysis; format: physicochemical; details: buffer
[8] = Permeability of the compound at 10 uM after 30 mins by PAMPA; format: ADME; details: read-out: permeability
[9] = Half life in dog liver microsomes by UPLC-MS analysis; format: ADME, Canis lupus familiaris
[10] = Half life in human liver microsomes by UPLC-MS analysis; format: ADME
Plasma [11] = assay: Stability in human plasma assessed as compound stability time by UPLC-MS analysis; format: ADME, cell-free
[12] = Intrinsic clearance in dog liver microsomes after 0.5 to 4 hrs by UPLC-MS analysis; format: ADME, Canis lupus familiaris; details: read-out: CLH
[13] = Half life in CD-1 mouse liver microsomes by UPLC-MS analysis; format: ADME
[14] = Intrinsic clearance in human liver microsomes after 0.5 to 4 hrs by UPLC-MS analysis; format: ADME; details: read-out: CLH
[15] = Half life in rat liver microsomes by UPLC-MS analysis; format: ADME
[16] = Cmax in C57BL/6 mouse at 20 mg/kg, iv by UPLC-MS analysis; format: ADME, organism-based; design: dose 20 mg/kg, route intravenous; details: in vivo
Procedure, shortened: (§1)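 Female C57BL/6 mice, 22-27 g; single tail-vein injection at 10 or 20 mg/kg (vehicle groups at 0) in EtOH/PPG/PBS pH 7.4 5/45/50 with HβCD 10 mM and 5% DMSO, 4 ml/kg. Blood taken at 5, 15, 30 min, 1, 4, 24 h, one mouse per time point, and at 48 h. EDTA plasma mixed with acetonitrile containing warfarin internal standard; UPLC/MS quantitation by peak-area ratio.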

[17] = Half life in C57BL/6 mouse at 20 mg/kg, iv by UPLC-MS analysis; format: ADME, organism-based; details: in vivo; procedure, shortened: as §1
[18] = Half life of the compound in aqueous buffer; format: physicochemical
Mus musculus [19] = species: Mus musculus; assay: Drug metabolism in C57BL/6 mouse assessed as 4-(5-amino-3-(pyridin-2-yl)-1H-1,2,4-triazol-1-yl)-7-methoxyquinazolin-6-ol formation by qualitative tandem mass spectrometric analysis; format: ADME, organism-based; details: in vivo
Mus musculus [20] = species: Mus musculus; assay: Drug metabolism in C57BL/6 mouse assessed as (2S,3S,4S,5R,6S)-6-(4-(5-amino-3-(pyridin-2-yl)-1H-1,2,4-triazol-1-yl)-7-methoxyquinazolin-6-yloxy)-3,4,5-trihydroxytetrahydro-2H-pyran-2-carboxylic acid formation by qualitative tandem mass spectrometric analysis; format: ADME, organism-based; details: in vivo
[21] = Half life in C57BL/6 mouse at 10 mg/kg, iv; format: ADME, organism-based; details: in vivo; procedure, shortened: as §1
Mus musculus [22] = species: Mus musculus; assay: Drug metabolism in C57BL/6 mouse assessed as 4-(5-amino-3-(pyridin-2-yl)-1H-1,2,4-triazol-1-yl)quinazoline-6,7,8-triol formation by qualitative tandem mass spectrometric analysis; format: ADME, organism-based; details: in vivo
[23] = Clearance in C57BL/6 mouse at 10 mg/kg, iv; format: ADME, organism-based; details: in vivo; procedure, shortened: as §1
[24] = Tmax in C57BL/6 mouse at 20 mg/kg, iv by UPLC-MS analysis; format: ADME, organism-based; details: in vivo
Procedure, shortened: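 Female C57BL/6 mice (22-27 g) received a single tail-vein injection at 4 ml/kg in 5/45/50 EtOH/PPG/PBS (pH 7.4) with 10 mM HβCD and 5% DMSO. Groups were 0, 10 and 20 mg/kg. Blood was drawn retro-orbitally at 5, 15, 30 min, 1, 4, 24 and 48 h into EDTA. Plasma was precipitated with acetonitrile containing 2 uM warfarin as internal standard and quantified by UPLC/MS from the analyte/internal-standard peak-area ratio.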

Mus musculus [25] = species: Mus musculus; assay: Drug level in C57BL/6 mouse treated with 1-(6,7-Dimethoxyquinazolin-4-yl)-3-(pyridin-2-yl)-1H-1,2,4-triazol-5-amine by qualitative tandem mass spectrometric analysis; format: ADME, organism-based; details: in vivo

Structure (SMILES)	Stability [1]	CLint scaled [2]	Stability [3]	Stability (Plasma [4])	CLint scaled [5]	Stability (Plasma [6])	Stability [7]	Papp at 0.5 h, 10 µM [8]	half-life [9]	half-life [10]	Stability (Plasma [11])	CLint scaled [12]	half-life [13]	CLint scaled [14]	half-life [15]	Cmax [16]	Drug metabolism (Mus musculus [25])	further results
COc1cc2ncnc(-n3nc(-c4ccccn4)nc3N)c2cc1OCCCNC(=O)OC(C)C	> 24 h	45.1 mL/min/kg	> 24 h	> 24 h	329 mL/min/kg	> 24 h	> 24 h	432 ×10⁻⁶ cm/s	> 240 min	66 min	> 24 h	< 7.9 mL/min/kg	12 min	18.8 mL/min/kg	60 min			
COCCOc1cc2c(-n3nc(-c4ccccn4)nc3N)ncnc2cc1OC	> 24 h	< 11.7 mL/min/kg	> 24 h	> 48 h	27.1 mL/min/kg	> 24 h	> 24 h	196 ×10⁻⁶ cm/s	> 240 min	> 240 min	> 48 h	< 8.3 mL/min/kg	120 min	< 5.2 mL/min/kg	> 240 min	9.5 µM		half-life [17]: 1140 min
COCCOc1cc2ncnc(-n3nc(-c4ccccn4)nc3N)c2cc1OCCOC	> 48 h	< 11.7 mL/min/kg	> 48 h	> 48 h	22.9 mL/min/kg		> 48 h	16.6 ×10⁻⁶ cm/s	> 240 min	96 min	> 48 h	< 8.3 mL/min/kg	144 min	12.9 mL/min/kg	> 240 min	5.8 µM		
COc1cc2ncnc(-n3nc(-c4ccccn4)nc3N)c2cc1OC	> 48 h	57.8 mL/min/kg	> 48 h	> 48 h	61.7 mL/min/kg	19 h	> 48 h	95.9 ×10⁻⁶ cm/s	36 min	204 min	> 48 h	52.5 mL/min/kg	54 min	6.1 mL/min/kg	48 min	4 µM		half-life [18]: > 2880 min; Drug metabolism (Mus musculus [19]): metabolite_detected; Drug metabolism (Mus musculus [20]): metabolite_detected; half-life [21]: 60 min; Drug metabolism (Mus musculus [22]): metabolite_detected; clearance [23]: 2.67 mL/min; Tmax [24]: 5 min
COc1cc2ncnc(-n3nc(-c4ccccn4)nc3N)c2cc1O																	metabolite_detected	
Nc1nc(-c2ccccn2)nn1-c1ncnc2c(O)c(O)c(O)cc12																	metabolite_detected	
COc1cc2ncnc(-n3nc(-c4ccccn4)nc3N)c2cc1O[C@@H]1O[C@H](C(=O)O)[C@@H](O)[C@H](O)[C@H]1O																	metabolite_detected	
